The test system of assay [1] is Staphylococcus aureus. The experiment in a line: Antibacterial activity against methicillin-resistant Staphylococcus aureus. Type of assay: functional. A digest of the protocol:
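Broth microdilution by two-fold serial dilution in 96-well plates following NCCLS. MRSA strain N315. Inoculum adjusted with sterile saline to 1 × 10⁵ CFU. Compounds were made up as DMSO stocks, then diluted in Mueller-Hinton broth. A DMSO plus inoculum well, without drug, was the growth control. Growth was read visually and spectrophotometrically, in triplicate. MIC is the lowest concentration giving complete inhibition of growth.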

The next assay concerns Klebsiella pneumoniae. Briefly: Antibacterial activity against Klebsiella pneumoniae. Format: functional.
In another assay the test system is Bacillus subtilis. Briefly: Antibacterial activity against Bacillus subtilis ATCC 21216 after 24 hrs by two-fold serial dilution method. As to conditions: ATCC 21216, 24 h. Format: functional. A digest of the protocol:
(§1)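 MIC taken as the lowest concentration giving complete growth inhibition, by standard two-fold serial dilution in 96-well plates following NCCLS. Stocks in DMSO, diluted in Mueller–Hinton broth. Inoculum adjusted with sterile saline to 1 × 10⁵ CFU. DMSO with inoculum and no drug served as solvent control. Growth read visually and spectrophotometrically, in triplicate.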

Another assay has as its system Pseudomonas aeruginosa. The experiment in a line: Antibacterial activity against Pseudomonas aeruginosa ATCC 27853 after 24 hrs by two-fold serial dilution method. Format: functional. The note with it: ATCC 27853, 24 h. The method in brief: as §1
A further assay has as its system Candida albicans. The experiment in a line: Antifungal activity against Candida albicans ATCC 76615 after 24 hrs by two-fold serial dilution method. The note with it: ATCC 76615, 24 h. Type of assay: functional. The method in brief: (§2)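 Spore suspension in sterile distilled water from one-day-old cultures on Sabouraud agar, final 1–5 × 10³ spore mL⁻¹. Compound stocks diluted in sterile RPMI 1640 as two-fold serial dilutions in microdilution plates. MIC is the lowest concentration completely inhibiting growth. Growth monitored visually and spectrophotometrically, in triplicate.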

The test system of the next assay is Cyberlindnera jadinii. The experiment in a line: Antifungal activity against Candida utilis after 24 hrs by two-fold serial dilution method. Type of assay: functional. The note with it: Williopsis jadinii. A digest of the protocol:
as §2

The subject of assay [2] is Staphylococcus aureus. The experiment in a line: Antibacterial activity against methicillin-resistant Staphylococcus aureus N315 after 24 hrs by two-fold serial dilution method. Format: functional. As to conditions: N315, 24 h.
For a further assay, the system named is Bacillus. The experiment in a line: Antibacterial activity against Bacillus proteus ATCC 13315 after 24 hrs by two-fold serial dilution method. Format: functional. The note with it: ATCC 13315, 24 h. A digest of the protocol:
as §1

Another assay concerns Micrococcus luteus. Briefly: Antibacterial activity against Micrococcus luteus ATCC 4698 after 24 hrs by two-fold serial dilution method. Format: functional. The note with it: ATCC 4698, 24 h. A digest of the protocol:
as §1

The subject of the next assay is Aspergillus flavus. The experiment in a line: Antifungal activity against Aspergillus flavus after 24 hrs by two-fold serial dilution method. Format: functional. A digest of the protocol: as §2
A further assay relates to Saccharomyces cerevisiae. Briefly: Antifungal activity against Saccharomyces cerevisiae after 24 hrs by two-fold serial dilution method. Type of assay: functional. The method in brief:
as §2

A further assay has as its system Salmonella typhi. The experiment in a line: Antibacterial activity against Bacillus typhi after 24 hrs by two-fold serial dilution method. Type of assay: functional, Salmonella enterica subsp. enterica serovar Typhi. The note with it: Salmonella enterica. The method in brief: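 Two-fold serial dilution in 96-well plates following NCCLS; compounds dissolved in DMSO as stocks, then diluted in Mueller-Hinton broth; bacterial suspension adjusted with sterile saline to 1 × 10⁵ CFU; MIC taken as lowest concentration completely inhibiting growth, monitored visually and spectrophotometrically; DMSO-plus-inoculum well as solvent control; triplicate.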

For another assay, the system named is Escherichia coli. Briefly: Antibacterial activity against Escherichia coli JM109 after 24 hrs by two-fold serial dilution method. Type of assay: functional. As to conditions: JM109, 24 h.
The test system of assay [3] is Staphylococcus aureus. The experiment in a line: Antibacterial activity against Staphylococcus aureus ATCC 6538 after 24 hrs by two-fold serial dilution method. As to conditions: ATCC 6538, 24 h. Format: functional.
For the next assay, the system named is Candida. The experiment in a line: Antifungal activity against Candida mycoderma after 24 hrs by two-fold serial dilution method. Format: functional. A digest of the protocol: as §2

≈ marks a conversion by molar mass, not a printed value.

In turn, `CCCCCCCCCCn1c(CNNC(=O)c2sc(C(=O)NNCc3nc4ccccc4n3CCCCCCCCCC)c(C)c2C)nc2ccccc21` showed an MIC in the assay on Staphylococcus aureus [1] of 2 µg/mL (≈ 2.6 µM).

With `CCCC[C@H](CC(=O)NO)C(=O)N[C@@H](c1nc2ccccc2[nH]1)C(C)C`, in the assay with Klebsiella pneumoniae, the lowest concentration to inhibit growth (MIC) was 0.5 µg/mL (≈ 1.39 µM).

For `Fc1ccccc1NCc1nc2ccccc2[nH]1`, the MIC with Bacillus subtilis turned out to be 32 µg/mL (≈ 133 µM); against Pseudomonas aeruginosa, 128 µg/mL (≈ 531 µM); in the assay with Candida albicans, 32 µg/mL (≈ 133 µM); with Cyberlindnera jadinii, 64 µg/mL (≈ 265 µM); in the assay with Staphylococcus aureus [2], 32 µg/mL (≈ 133 µM); in the assay with Bacillus, 64 µg/mL (≈ 265 µM). For the same molecule, the MIC against Micrococcus luteus came out at 64 µg/mL (≈ 265 µM); in the assay with Aspergillus flavus it was 32 µg/mL (≈ 133 µM); with Saccharomyces cerevisiae, 32 µg/mL (≈ 133 µM); in the assay with Salmonella typhi, 64 µg/mL (≈ 265 µM); in the assay on Escherichia coli, 32 µg/mL (≈ 133 µM); against Staphylococcus aureus [3] it was 16 µg/mL (≈ 66.3 µM). In the assay with Candida, this molecule showed an MIC of 32 µg/mL (≈ 133 µM).

The record behind these values is ChEMBL document CHEMBL2390927, “Design, synthesis and antimicrobial evaluation of novel benzimidazole type of Fluconazole analogues and their synergistic effects with Chloromycin, Norfloxacin and Fluconazole” (2013).
